Assay outcomes: PubChem BioAssay, several laboratories
Shown are actives, neighbours in structure and some others; about 3% of the full set was active somewhere.
SDO1 yeast rescue: growth rescue of sdo1-depleted yeast, primary screen, S. cerevisiae, bone marrow failure model. z-score at 10 µM. AID 817, 2007. S. cerevisiae sdo1-depleted JHY4D growth rescue, OD600 30 h; stronger effect = higher value; pdr5 snq2 efflux-pump mutant strain. 140,000 tested, 0.21% active;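 active = z-score above 3 at both the 24 hr and the 30 hr optical density reads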;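 also: z-score against mean and SD of all compound wells on the same plate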
Yeast life ext: compounds extending yeast replicative lifespan, primary screen, S. cerevisiae, OD615; S. cerevisiae growth with nicotinamide; deaD strain in restrictive glucose medium; inhibition of the nicotinamide effect, % at 10 µM; 130,000 tested, 0.68% active; AID 775, 2007;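 active = inhibition above a set limit, placed 3 SD over the median of all compounds, cut at about 26% in these data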;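 also: 0% = nicotinamide-treated wells and 100% = cells grown without nicotinamide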
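Test system – modified budding yeast, DeaD strain · Compound – single dose 10 µM compound, 0.25% DMSO · Times – culture preincubation 4 h, compound exposure 48 h, both 30 °C · Detection – optical density (absorbance) at 615 nm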
sEH act: soluble epoxide hydrolase activators, primary screen, biochemical, human sEH; activation, % at 2 µM; AID 717, 2007; Bifunctional epoxide hydrolase 2 (Homo sapiens), P34913; purified human sEH enzymatic activity, activator screen; 91,000 tested, 0.04% active; in the data active = activation above about 37%
Target sequence (P34913 whole entry, looked up): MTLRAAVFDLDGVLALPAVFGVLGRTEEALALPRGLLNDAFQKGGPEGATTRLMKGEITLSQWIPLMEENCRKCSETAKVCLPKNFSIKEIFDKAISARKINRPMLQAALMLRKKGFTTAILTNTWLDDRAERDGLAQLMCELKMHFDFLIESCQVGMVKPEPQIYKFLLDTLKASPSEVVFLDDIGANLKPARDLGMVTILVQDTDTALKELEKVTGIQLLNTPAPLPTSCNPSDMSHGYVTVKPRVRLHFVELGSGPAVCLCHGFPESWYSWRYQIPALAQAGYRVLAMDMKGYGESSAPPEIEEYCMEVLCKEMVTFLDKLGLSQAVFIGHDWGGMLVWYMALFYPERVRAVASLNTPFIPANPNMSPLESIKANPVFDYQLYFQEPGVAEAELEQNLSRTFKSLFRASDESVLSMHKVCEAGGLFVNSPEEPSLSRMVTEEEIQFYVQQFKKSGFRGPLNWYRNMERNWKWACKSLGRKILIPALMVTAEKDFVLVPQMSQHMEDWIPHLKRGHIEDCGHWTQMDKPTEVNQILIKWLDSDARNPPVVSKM
Measles CPE: compounds protecting cells from measles virus cytopathic effect, primary screen, measles RdRp inhibitor project, single point, MLSMR library, absorbance. 140,000 tested, 1.5% active. protection (pct of control), % at 4 µM. Measles virus-infected cells, CPE protection. AID 841, 2007; in the data active = protection mostly above about 24%, no sharp cut-off; inactive = mostly below about 26%
Yeast growth inh: growth inhibitors of yeast BB579 in restrictive medium, primary screen, yeast lifespan-shortening project, S. cerevisiae; OD615, 48 h; inhibition, % at 10 µM; 140,000 tested, 0.51% active; AID 804, 2007;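 active = inhibition above a set limit, 3 SD over the mean compound inhibition, cut at about 44% in these data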
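controls = amphotericin B 10 µg/mL, positive | assay system = DeaD yeast strain BB579 | schedule = 48 h compound exposure at 30 °C after 4 h preincubation | detection = OD615 turbidity measurement | medium = restrictive CSMM-D medium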
sEH inh: soluble epoxide hydrolase inhibitors, primary screen, biochemical, human sEH; Bifunctional epoxide hydrolase 2 (Homo sapiens), P34913; inhibition, % at 2 µM; AID 707, 2007; recombinant human sEH enzymatic activity assay; 91,000 tested, 0.34% active; in the data active = inhibition above about 80%
Active calls of the source: *.

What do the screens show for `CC(=O)Nc1sc(N)nc1-c1ccccc1`?
SDO1 yeast rescue: 0.22; Yeast life ext: -2.8; sEH act: 4.6; Measles CPE: 35.0*; Yeast growth inh: -44.7; sEH inh: -2.3

What do the screens show for `COc1ccc(-c2nnc(SCC(=O)c3cccs3)n2-c2ccc(Cl)cc2)cc1`?
SDO1 yeast rescue: -0.75; Yeast life ext: 14.1; Measles CPE: 22.4; Yeast growth inh: -52.5

What do the screens show for `COC(=O)/C(=C/c1c[nH]c2ccccc12)[N+](=O)[O-]`?
SDO1 yeast rescue: 0.01; Yeast life ext: 26.2*; sEH act: 14.2; Measles CPE: 15.8; Yeast growth inh: -31.7; sEH inh: -11.7

Results for C/C(=N/OC(=O)c1c(F)cccc1F)c1nccs1 ?
SDO1 yeast rescue: 0.68; Yeast life ext: -27.2; sEH act: 39.0*; Measles CPE: 2.9; Yeast growth inh: -23.8; sEH inh: -39.5

Results for COC(=O)CSc1nc2ccccc2o1 ?
SDO1 yeast rescue: 0.33; Yeast life ext: -25.9; sEH act: 3.0; Measles CPE: 42.8*; Yeast growth inh: -26.0; sEH inh: -1.4

How did COc1ccc(-n2ncc3c(=O)n(CC(=O)Nc4ccc(S(=O)(=O)N5CCOCC5)cc4)cnc32)cc1 do in these assays?
SDO1 yeast rescue: 0.13; Yeast life ext: 2.1; Measles CPE: 59.8*; Yeast growth inh: -36.3

What do the screens show for `O=C(CC(C(=O)O)c1ccccc1)Nc1cccc2ccccc12` (stereo not drawn)?
SDO1 yeast rescue: 0.33; Yeast life ext: 7.3; Measles CPE: 1.6; Yeast growth inh: -54.1

What do the screens show for `COc1cccc2c(=O)n(CC(=O)Nc3ccc(F)cc3F)ccc12`?
SDO1 yeast rescue: 1.15; Yeast life ext: -10.2; sEH act: 6.2; Measles CPE: 4.3; Yeast growth inh: -15.4; sEH inh: -7.3

Results for CC(=O)Oc1ccc(OC(C)=O)c(SCCCCCN2CCOCC2)c1 ?
SDO1 yeast rescue: -0.05; Yeast life ext: -7.9; sEH act: 6.4; Measles CPE: 9.8; Yeast growth inh: -2.8; sEH inh: -8.3

What do the screens show for `Cc1cccc(OCCN2CSC(=S)N(C)C2)c1`?
SDO1 yeast rescue: -2.7; Yeast life ext: 8.0; Measles CPE: 3.8; Yeast growth inh: 67.2*

Results for CCN(CC)C(=O)C1CCCN(C(=O)Nc2ccccc2)C1 (stereo not drawn) ?
SDO1 yeast rescue: 0.55; Yeast life ext: -8.0; sEH act: 11.4; Measles CPE: 35.0*; Yeast growth inh: 7.7; sEH inh: -12.0

How did CCCn1nnnc1SCC(=O)N1CCOCC1 do in these assays?
SDO1 yeast rescue: 0.97; Yeast life ext: -7.3; sEH act: -6.9; Measles CPE: 9.3; Yeast growth inh: -61.4; sEH inh: 6.4

How did Cc1ccc(-c2nnn(CC(=O)Nc3ccccc3-c3ccccc3)n2)c(-n2cnnn2)c1 do in these assays?
SDO1 yeast rescue: 0.16; Yeast life ext: -3.4; sEH act: -8.8; Measles CPE: 41.7*; Yeast growth inh: -12.4; sEH inh: 6.8

What do the screens show for `CCN=c1scc(-c2ccccc2)n1/N=C/c1ccccn1`?
SDO1 yeast rescue: -0.96; Yeast life ext: -8.1; Measles CPE: 61.9*; Yeast growth inh: -14.2

Results for O=C(CSc1nnc(CNC(=O)c2cccs2)o1)Nc1ccc2c(c1)OCO2 ?
SDO1 yeast rescue: 1.8; Yeast life ext: -24.2; sEH act: -7.4; Measles CPE: 7.8; Yeast growth inh: -10.9; sEH inh: 9.2

How did CCc1c(O)cc2n(c1=O)-c1ccc(Cl)cc1C2(C)C do in these assays?
SDO1 yeast rescue: -1.63; sEH act: -4.2; Measles CPE: 4.0; Yeast growth inh: -25.5; sEH inh: 6.4

How did ClC(Br)=C(n1cnc2ccccc21)n1cnc2ccccc21 do in these assays?
SDO1 yeast rescue: -1.26; Yeast life ext: 41.3*; sEH act: -4.9; Measles CPE: 9.9; Yeast growth inh: -53.4; sEH inh: 4.5

Results for COC(=O)c1ccc(-n2nnnc2SC)cc1 ?
SDO1 yeast rescue: 0.36; Yeast life ext: -4.2; sEH act: -5.3; Measles CPE: 16.2; Yeast growth inh: -25.1; sEH inh: 4.9

What do the screens show for `O=c1oc(-c2ccco2)nc2ccccc12`?
SDO1 yeast rescue: 0.64; Yeast life ext: 29.1; sEH act: -0.2; Measles CPE: 8.2; Yeast growth inh: 3.1; sEH inh: 2.6

Results for CCOCCCNc1nc2c(c(=O)n(C)c(=O)n2C)n1CCCc1ccccc1 ?
SDO1 yeast rescue: 0.01; Yeast life ext: -14.6; sEH act: 18.3; Measles CPE: 66.8*; Yeast growth inh: 6.6; sEH inh: -18.9

What do the screens show for `O=C1NC2(CCCCCC2)C(=O)N1Cc1ccc([N+](=O)[O-])cc1`?
SDO1 yeast rescue: 0.78; Yeast life ext: 2.4; Measles CPE: 32.5; Yeast growth inh: -18.0

Results for COc1ccc2c(c1)Cc1sc(NC(C)=O)nc1-2 ?
SDO1 yeast rescue: -0.28; Yeast life ext: -15.6; sEH act: 6.9; Measles CPE: 37.6*; Yeast growth inh: -41.1; sEH inh: -4.6

How did CCCCCCc1ccc(-c2ncc(N)cn2)cc1 do in these assays?
SDO1 yeast rescue: -2.89; Yeast life ext: -31.5; sEH act: -0.3; Measles CPE: 7.8; Yeast growth inh: 97.5*; sEH inh: -1.7

How did COc1ccc(/C=C(\C#N)C(=O)N2CCOCC2)cc1Br do in these assays?
SDO1 yeast rescue: 0.22; Yeast life ext: 48.3*; sEH act: -1.8; Measles CPE: 13.1; Yeast growth inh: -13.7; sEH inh: 4.0

Results for CCCCCn1c(-c2ccco2)nc2nc3ccccc3nc21 ?
SDO1 yeast rescue: -1.43; Yeast life ext: 11.9; Measles CPE: 10.8; Yeast growth inh: -10.4

What do the screens show for `Cc1nn(CC(=O)c2ccccc2)c(=O)c2nn(-c3ccccc3F)c(C)c12`?
SDO1 yeast rescue: -0.79; Yeast life ext: 8.0; Measles CPE: 4.5; Yeast growth inh: -52.2

What do the screens show for `CCOC(=O)CC(=O)Nc1ccc(C)cc1`?
SDO1 yeast rescue: 1.03; Yeast life ext: -2.5; sEH act: -5.0; Measles CPE: 2.6; Yeast growth inh: -18.6; sEH inh: 6.2

What do the screens show for `O=C(CSc1nnc(Cc2ccccc2)o1)Nc1ccc2c(c1)OCO2`?
SDO1 yeast rescue: 0.14; Yeast life ext: -9.7; sEH act: 10.2; Measles CPE: 20.0*; Yeast growth inh: -26.3; sEH inh: -8.7

What do the screens show for `COc1ccc(NC(=O)Cc2ccccc2)cc1`?
SDO1 yeast rescue: 0.79; sEH act: 6.8; Measles CPE: 5.6; Yeast growth inh: -18.8; sEH inh: -7.2
